From PMC10739612 (ACS Chemical Neuroscience, 2023)
Values belong to the molecule of their own block, whether it stands above or below them.

Tests used:
[1] = system: i3Neurons stably expressing LC3-RFP-GFP; experiment: LC3-RFP-GFP dual reporter live imaging in i3Neurons; assay type: cell-based, human
How it was run: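 iPSC-derived i3Neurons stably expressing LC3-RFP-GFP, DIV 10; 0.1% DMSO or test compound 15 μM for 72 h, or BafA1 100 nM for 24 h. Live Fast Airyscan at 37 °C; single mid-cell scan, 488/560 nm. GFP+RFP+ vesicles scored as autophagosomes, RFP-only as autolysosomes. Autolysosome size and intensity from red-channel particle analysis. Three experiments, 60–70 cells per treatment; mean ± SEM.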

Lamin A/C = molecular target: T1, Lamin A/C (Homo sapiens, UniProt P02545); experiment: Pulldown validation and competition, immunoblot for Lamin A/C; assay type: binding; settings: Biotin-RH1115 50 μM, HeLa lysate
T1 sequence (P02545 1-566 limits assumed): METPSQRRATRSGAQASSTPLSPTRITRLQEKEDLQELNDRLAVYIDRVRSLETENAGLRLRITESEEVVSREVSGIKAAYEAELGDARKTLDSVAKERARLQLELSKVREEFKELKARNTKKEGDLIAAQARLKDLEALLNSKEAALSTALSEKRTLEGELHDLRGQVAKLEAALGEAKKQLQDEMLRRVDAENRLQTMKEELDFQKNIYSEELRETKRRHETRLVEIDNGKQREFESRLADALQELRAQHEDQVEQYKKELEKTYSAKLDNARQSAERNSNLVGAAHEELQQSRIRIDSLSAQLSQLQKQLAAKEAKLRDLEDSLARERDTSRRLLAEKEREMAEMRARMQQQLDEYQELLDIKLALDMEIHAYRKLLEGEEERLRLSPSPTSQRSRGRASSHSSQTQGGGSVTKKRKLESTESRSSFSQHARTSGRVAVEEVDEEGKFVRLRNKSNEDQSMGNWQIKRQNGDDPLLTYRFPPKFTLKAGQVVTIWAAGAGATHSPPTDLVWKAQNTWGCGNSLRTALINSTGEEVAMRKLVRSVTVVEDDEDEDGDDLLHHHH
How it was run: (§1)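 HeLa grown 3 days to confluency; lysate cleared 18,000g, 30 min, 4 °C; protein by BCA. Streptavidin magnetic beads preloaded 2 h at 4 °C with biotinylated probe (50 μM) or biotin acid (50 μM). 500 μg lysate added (200 μL), 16 h; beads washed with PBS, eluted in 1× SDS loading buffer, immunoblotted. Competition: free test compound 100 μM added with lysate, 16 h, 4 °C.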

[2] = system: HeLa cells expressing eGFP-LC3; experiment: eGFP-LC3 puncta formation assay; assay type: cell-based
How it was run: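 HeLa stably expressing eGFP-LC3, 3000 cells/well (384-well), 24 h at 37 °C, then 4 h compound exposure. PFA fixation (12 min RT), Hoechst 2 μg/mL; imaged at 10× (DAPI/FITC). Screen hits: Z' >0.4, CV <20%, z-score >2.199 in two replicates. EC50 from 12-point doses (300–0.146 or 1000–0.488 μM by series), excluding concentrations with <40% viability; three experiments in duplicate, mean ± SEM.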

LAMP1 [3] = molecular target: T2, LAMP1 (Homo sapiens, UniProt P11279); experiment: Pulldown validation and competition, immunoblot for LAMP1; assay type: binding; settings: Biotin-RH1115 50 μM, HeLa lysate
T2 sequence (P11279 29-417): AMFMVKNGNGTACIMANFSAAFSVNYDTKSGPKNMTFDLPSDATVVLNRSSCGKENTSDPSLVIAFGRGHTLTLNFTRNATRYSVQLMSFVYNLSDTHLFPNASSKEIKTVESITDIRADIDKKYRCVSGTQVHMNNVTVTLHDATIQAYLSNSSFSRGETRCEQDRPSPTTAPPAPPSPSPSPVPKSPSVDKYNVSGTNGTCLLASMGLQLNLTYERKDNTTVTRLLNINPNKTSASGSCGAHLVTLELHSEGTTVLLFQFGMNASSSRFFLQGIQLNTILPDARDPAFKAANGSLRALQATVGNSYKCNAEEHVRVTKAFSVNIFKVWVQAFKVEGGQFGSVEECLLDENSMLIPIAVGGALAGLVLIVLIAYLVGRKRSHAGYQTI
How it was run: as §1

[4] = system: phosphorylation of the mTOR substrate p70S6K in HeLa cells; experiment: P70S6K and phospho-P70S6K immunoblotting; assay type: cell-based; settings: 1a 20 μM, 2a 40 μM, compared to rapamycin 1 μM
How it was run: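 Same HeLa immunoblot workflow as for LC3, with test compound at 40 μM and 1% BSA for blocking. Probed for phospho-p70S6K and β-actin (anti-rabbit HRP secondary), then stripped and reprobed for total p70S6K; densitometry in ImageJ.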

i3Neurons [5] = experiment: Cell viability assay in i3Neurons; assay type: cell-based, human; settings: 72 h from DIV 7; DS1040 20 μM, RH1096 40 μM, RH1103 40 μM, RH1115 15 μM
How it was run: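 Viability check: DIV 10 i3Neurons on coated coverslips exposed 72 h (0.1% DMSO vehicle), fixed, immunostained for Tau and LAMP1. 5–6 random high-magnification fields per sample; neurons per unit area counted. Tau staining used to confirm normal morphology and neurite integrity. Mean ± SEM, three independent experiments.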

[6] = system: LC3-II levels in HeLa cells; experiment: LC3 immunoblotting; assay type: cell-based; settings: 4 h, 1a 20 μM, 2a 40 μM, further increase with BafA1 100 nM
HeLa cells = experiment: Cell viability assay by nuclear count; assay type: cell-based; settings: 4 h, relative to DMSO
i3Neurons [7] = experiment: Analysis of lysosomal; assay type: cell-based, human; settings: 15 μM, 72 h, vs DMSO
How it was run: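 DIV 10 i3Neurons on poly-L-ornithine/laminin-coated glass coverslips; 72 h exposure, 0.1% DMSO vehicle; fixed, LAMP1-immunostained, imaged by high-resolution confocal. Soma outlined, thresholded, ImageJ particle analysis (minimum 0.002 μm²) giving vesicle mean size, intensity and count per neuron. Three independent experiments, 20–25 neurons per treatment; mean ± SEM.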

LAMP1 [8] = experiment: LAMP1 expression immunoblotting in HeLa cells; assay type: cell-based; settings: 50 μM, 24 h, vs control
How it was run: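 HeLa seeded at 300,000 cells/mL in 6-well plates; 0.1% DMSO or test compound 50 μM. Lysates cleared 12,000 rpm, 30 min, 4 °C; 10% SDS-PAGE, PVDF transfer; 5% blocker in TBS-T; primary antibody overnight 4 °C, HRP secondary 1 h RT; chemiluminescent detection; band quantification in ImageJ.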

SMILES: CO/C1=C\C(C)=C\[C@@H](C)[C@@H](O)[C@@H](C)C/C(C)=C/C=C/[C@H](OC)[C@@H]([C@@H](C)[C@@H](O)[C@H](C)[C@@]2(O)C[C@@H](O)[C@H](C)[C@@H](C(C)C)O2)OC1=O [BafA1, bafilomycin A1, reference compound]
percentage of autolysosomes ([1]; BafA1 100 nM 24 h, compared with RH1115 or DMSO): far less
number of autophagosomes per neuronal cell body ([1]; RH1115 15 μM 72 h, BafA1 100 nM 24 h): massively increased

Lamin A/C capture in pulldown eluent (western blot) (Lamin A/C): highly enriched
EC50 ([2]; Homo sapiens, HeLa, 4 h, read-out: EC50 in the eGFP-LC3 puncta formation assay): 46.2 µM
SMILES: O=C(CCCCC1SCC2NC(=O)NC21)NCCOCCOCCOCCn1nncc1CCCC(=O)OCC1CN(Cc2ccccc2)CC12CCN(CC1CCCCC1)CC2 (stereo not shown) [Biotin-RH1115, (2-Benzyl-8-(cyclohexylmethyl)-2,8-diazaspiro[4.5]decan-4-yl)methyl 4-(1-(13-Oxo-17-(2-oxohexahydro-1H-thieno[3,4-d]imidazol-4-yl)-3,6,9-trioxa-12-azaheptadecyl)-1H-1,2,3-triazol-5-yl)butanoate]
glycosylated LAMP1 capture in pulldown eluent (western blot) (LAMP1 [3]): pulled down and concentrated in the eluent

SMILES: CCCn1cc(CN2CCc3nc(N4CCN(C)CC4)[nH]c(=O)c3CC2)c2ccccc21 [Compound 1a, 2-(4-Methylpiperazin-1-yl)-7-((1-propyl-1H-indol-3-yl)methyl)-3,5,6,7,8,9-hexahydro-4H-pyrimido[4,5-d]azepin-4-one]
phosphorylation of p70S6K (mTOR dependence of autophagy activation) [4]: mTOR-independent manner
cytotoxicity in i3Neurons (cell density at end of treatment) (i3Neurons [5]): no overt cytotoxicity
LC3-II levels by western blot [6]: significant increase

SMILES: CCCn1cc(CN2CCc3nc(-c4ccccc4)[nH]c(=O)c3CC2)c2ccccc21 [Compound 1c, 2-Phenyl-7-((1-propyl-1H-indol-3-yl)methyl)-3,5,6,7,8,9-hexahydro-4H-pyrimido[4,5-d]azepin-4-one]
cytotoxicity (percent viability by nuclear count) (HeLa cells): increase in cell death at concentrations that are close to the concentrations that induced autophagy

SMILES: OCC1CN(Cc2ccccc2)CC12CCN(Cc1ccccn1)CC2 (stereo not shown) [Compound 2a, (2-Benzyl-8-(pyridin-2-ylmethyl)-2,8-diazaspiro[4.5]decan-4-yl)methanol]
phosphorylation of p70S6K (mTOR dependence of autophagy activation) [4]: mTOR-independent manner
cytotoxicity in i3Neurons (cell density at end of treatment) (i3Neurons [5]): no overt cytotoxicity
LC3-II levels by western blot [6]: significant increase

SMILES: OCC1CN(Cc2ccccc2)CC12CCN(Cc1ccccc1)CC2 (stereo not shown) [Compound 2b, (2,8-Dibenzyl-2,8-diazaspiro[4.5]decan-4-yl)methanol]
cytotoxicity in i3Neurons (cell density at end of treatment) (i3Neurons [5]): no overt cytotoxicity
fold increase in potency compared to RH1096 (eGFP-LC3 puncta formation) ([2]; relative to RH1096): 3 fold

SMILES: OCC1CN(Cc2ccccc2)CC12CCN(CC1CCCCC1)CC2 (stereo not shown) [Compound 2c, (2-Benzyl-8-(cyclohexylmethyl)-2,8-diazaspiro[4.5]decan-4-yl)methanol]
autolysosome size relative to DMSO-treated condition ([1]; 15 μM, 72 h): ~3 times
total RFP intensity per autolysosome vesicle ([1]; 15 μM, 72 h, vs DMSO): increased
intensity of LAMP1 vesicles (i3Neurons [7]): increased
mean size of LAMP1 vesicles (i3Neurons [7]): increased
cytotoxicity in i3Neurons (cell density at end of treatment) (i3Neurons [5]): no overt cytotoxicity
ratio of glycosylated/non-glycosylated LAMP1 (LAMP1 [8]): significant increase
fold increase in potency compared to RH1096 (eGFP-LC3 puncta formation) ([2]; relative to RH1096): 6 fold

SMILES: OCC1CN(Cc2ccccc2)CC12CCN(Cc1ccncc1)CC2 (stereo not shown) [Compound 2d, (2-Benzyl-8-(pyridin-4-ylmethyl)-2,8-diazaspiro[4.5]decan-4-yl)methanol]
fold decrease in potency compared to RH1096 (eGFP-LC3 puncta formation) ([2]; relative to RH1096): 2 fold
